Laboratory results as given in ChEMBL document CHEMBL4414574, “Structure-Based Discovery and Development of a Series of Potent and Selective Bromodomain and Extra-Terminal Protein Inhibitors” (J Med Chem, 2019).
Active and inactive are the calls of the source. No cut-off for these calls is given here.

Tests used:
[1] = Cmax in rat plasma at 50 mg/kg, po; format: ADME, organism-based; set-up: dose 50 mg/kg, route oral
Cytochrome P450 3A4 = Cytochrome P450 3A4 (Homo sapiens, UniProt P08684); experiment: Time-dependent inhibition of CYP3A4 in human liver microsomes at 10 uM using midazolam or testosterone as substrate preincubated up to 30 mins followed by NADPH generating system addition and measured after 10 mins; format: ADME
Chain of Cytochrome P450 3A4 (P08684 whole entry): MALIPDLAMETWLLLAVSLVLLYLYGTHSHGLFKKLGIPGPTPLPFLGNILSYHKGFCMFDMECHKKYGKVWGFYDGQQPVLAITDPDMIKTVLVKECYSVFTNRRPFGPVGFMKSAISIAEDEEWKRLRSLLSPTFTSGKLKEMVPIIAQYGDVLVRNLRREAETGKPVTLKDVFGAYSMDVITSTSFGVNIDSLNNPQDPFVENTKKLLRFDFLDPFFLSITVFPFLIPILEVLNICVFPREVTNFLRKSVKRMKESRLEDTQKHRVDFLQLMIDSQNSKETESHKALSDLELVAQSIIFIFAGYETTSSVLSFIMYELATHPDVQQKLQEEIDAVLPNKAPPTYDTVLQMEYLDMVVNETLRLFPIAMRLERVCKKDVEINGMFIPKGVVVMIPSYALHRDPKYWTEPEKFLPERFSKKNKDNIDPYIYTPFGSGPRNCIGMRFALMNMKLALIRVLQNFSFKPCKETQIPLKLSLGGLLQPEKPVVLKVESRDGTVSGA
Outline: (§1)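 Human liver microsomes 0.2 mg/mL, 100 mM phosphate pH 7.4, 10 μM test compound, preincubated 0, 5, 10 and 30 min at 37 °C; then NADPH plus probe cocktail (5 μM midazolam, 50 μM testosterone, 5 μM dextromethorphan, 10 μM diclofenac, 50 μM phenacetin, 50 μM S-(+)-mephenytoin) added; 10 min reaction; kobs in units of 10^-4/min.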

[2] = AUC (0 to t) in rat brain at 50 mg/kg, po; format: ADME, organism-based
Outline: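 Compound was given orally or intravenously in 1% DMSO/0.5% HPMC vehicle. Concentrations in plasma, or in brain where stated, gave Tmax, Cmax, T1/2, AUC0-t and AUC0-inf.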

[3] = molecular target: CREB-binding protein (Homo sapiens) (UniProt Q92793); experiment: Binding affinity to human partial length CREBBP (R1081 to G1197 residues) expressed in Escherichia coli BL21 cells assessed as residual binding level at 1 uM measured after 1 hr by quantitative PCR based BROMOscan assay relative to control
Chain of CREB-binding protein (Homo sapiens) (Q92793 2-2442 limits assumed): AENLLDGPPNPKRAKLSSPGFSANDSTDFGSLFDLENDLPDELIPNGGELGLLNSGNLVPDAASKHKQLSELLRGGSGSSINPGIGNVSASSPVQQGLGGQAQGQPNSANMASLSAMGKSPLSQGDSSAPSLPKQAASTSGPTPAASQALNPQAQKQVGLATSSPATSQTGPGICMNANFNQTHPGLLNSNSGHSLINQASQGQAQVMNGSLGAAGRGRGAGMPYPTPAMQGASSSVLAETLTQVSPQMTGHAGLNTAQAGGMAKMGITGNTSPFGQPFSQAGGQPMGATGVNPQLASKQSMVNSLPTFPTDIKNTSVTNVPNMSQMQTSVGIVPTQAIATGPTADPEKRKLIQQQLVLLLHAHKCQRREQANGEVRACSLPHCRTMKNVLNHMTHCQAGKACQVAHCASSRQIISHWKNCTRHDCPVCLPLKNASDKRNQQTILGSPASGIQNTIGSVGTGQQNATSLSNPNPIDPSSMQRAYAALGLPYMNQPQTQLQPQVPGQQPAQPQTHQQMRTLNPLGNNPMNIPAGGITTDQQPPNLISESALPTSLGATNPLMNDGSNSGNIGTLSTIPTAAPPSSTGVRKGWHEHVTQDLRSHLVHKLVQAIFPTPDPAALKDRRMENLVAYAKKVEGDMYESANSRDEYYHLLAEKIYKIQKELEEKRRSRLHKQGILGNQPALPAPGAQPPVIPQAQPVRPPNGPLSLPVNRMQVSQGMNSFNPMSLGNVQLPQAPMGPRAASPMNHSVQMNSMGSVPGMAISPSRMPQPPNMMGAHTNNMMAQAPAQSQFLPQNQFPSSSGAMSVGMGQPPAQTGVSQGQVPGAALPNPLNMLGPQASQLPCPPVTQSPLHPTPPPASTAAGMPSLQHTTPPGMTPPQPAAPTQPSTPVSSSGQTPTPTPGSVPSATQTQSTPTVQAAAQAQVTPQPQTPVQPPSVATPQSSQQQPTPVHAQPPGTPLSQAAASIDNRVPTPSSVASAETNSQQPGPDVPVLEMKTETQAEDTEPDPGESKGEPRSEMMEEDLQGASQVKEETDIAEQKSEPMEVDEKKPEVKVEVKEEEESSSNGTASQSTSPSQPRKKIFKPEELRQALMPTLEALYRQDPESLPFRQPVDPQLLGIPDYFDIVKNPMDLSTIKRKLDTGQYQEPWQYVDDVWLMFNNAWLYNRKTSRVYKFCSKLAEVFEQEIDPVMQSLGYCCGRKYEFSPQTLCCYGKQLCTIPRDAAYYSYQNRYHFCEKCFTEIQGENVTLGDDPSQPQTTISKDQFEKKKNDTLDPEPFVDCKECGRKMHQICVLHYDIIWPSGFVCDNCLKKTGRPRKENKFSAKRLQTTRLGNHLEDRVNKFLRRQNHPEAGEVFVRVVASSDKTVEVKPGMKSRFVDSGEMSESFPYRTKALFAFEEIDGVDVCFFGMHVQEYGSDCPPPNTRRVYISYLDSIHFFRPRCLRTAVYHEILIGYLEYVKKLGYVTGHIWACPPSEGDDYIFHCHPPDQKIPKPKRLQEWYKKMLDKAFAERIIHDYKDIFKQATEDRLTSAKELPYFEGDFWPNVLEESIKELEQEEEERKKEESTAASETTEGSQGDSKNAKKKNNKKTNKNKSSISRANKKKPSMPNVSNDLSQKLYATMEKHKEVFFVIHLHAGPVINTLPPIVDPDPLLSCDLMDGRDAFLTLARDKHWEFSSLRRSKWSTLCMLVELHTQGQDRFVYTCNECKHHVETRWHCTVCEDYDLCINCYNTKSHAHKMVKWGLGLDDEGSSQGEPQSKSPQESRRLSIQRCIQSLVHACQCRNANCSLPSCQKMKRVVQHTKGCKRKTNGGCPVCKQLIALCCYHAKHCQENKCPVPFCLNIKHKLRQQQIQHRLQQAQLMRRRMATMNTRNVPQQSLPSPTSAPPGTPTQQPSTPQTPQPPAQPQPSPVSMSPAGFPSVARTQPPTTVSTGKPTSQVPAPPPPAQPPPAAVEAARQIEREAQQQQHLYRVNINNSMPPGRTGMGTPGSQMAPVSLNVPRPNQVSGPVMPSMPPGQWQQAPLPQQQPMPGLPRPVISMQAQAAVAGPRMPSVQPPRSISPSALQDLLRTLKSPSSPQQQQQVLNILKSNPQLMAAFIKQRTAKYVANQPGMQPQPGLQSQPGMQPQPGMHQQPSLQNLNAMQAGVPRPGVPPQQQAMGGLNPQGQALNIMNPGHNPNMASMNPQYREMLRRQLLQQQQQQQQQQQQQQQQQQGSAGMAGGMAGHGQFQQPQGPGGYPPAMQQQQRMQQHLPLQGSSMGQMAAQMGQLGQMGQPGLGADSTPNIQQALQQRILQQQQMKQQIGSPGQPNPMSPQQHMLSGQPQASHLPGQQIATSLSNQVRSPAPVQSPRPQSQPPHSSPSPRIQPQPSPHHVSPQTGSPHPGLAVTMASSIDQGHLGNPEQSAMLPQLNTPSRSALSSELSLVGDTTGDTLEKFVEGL
Outline: (§2)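 A BROMOScan competition-binding panel of 32 bromodomains was run at a single 1 μM compound concentration. Results are primary-screen 'Percent Control', where lower values indicate stronger binding.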

[4] = molecular target: Transcription intermediary factor 1-alpha (Homo sapiens) (UniProt O15164); experiment: Binding affinity to human partial length TRIM24 (P790 to P977 residues) expressed in Escherichia coli BL21 cells assessed as residual binding level at 1 uM measured after 1 hr by quantitative PCR based BROMOscan assay relative to control
Outline: (§3)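 Bromodomain panel screen (32 bromodomains) run at 1 μM single concentration; primary binding reported as 'Percent Control', lower values meaning stronger interaction.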

RKO = experiment: Antiproliferative activity against human RKO cells after 72 hrs by CCK8 or SRB assay; format: functional, cell-based
[5] = Drug uptake in plasma of Balb/c nude mouse xenografted with human MV4-11 cells at 10 to 50 mg/kg, po measured after 1 to 8 hrs; format: ADME, organism-based; conditions: in vivo
Outline: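 MV4-11 xenografts in BALB/c nude mice given oral compound; drug concentrations in plasma and tumor tissue measured at 1 h and 8 h after dosing.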

[6] = molecular target: Bromodomain-containing protein 4 (Homo sapiens, UniProt O60885); experiment: Binding affinity to human partial length BRD4 bromodomain 2 long isoform (K333 to E460 residues) expressed in Escherichia coli BL21 cells assessed as residual binding level at 1 uM measured after 1 hr by quantitative PCR based BROMOscan assay relative to control; outline: as §2
[7] = Tmax in ICR mouse brain at 50 mg/kg, po administered via gavage measured after 0.25 to 24 hrs by UPLC/MS analysis; format: ADME, organism-based
Outline: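 Male ICR mice dosed orally at 50 mg/kg in 1% DMSO/0.5% HPMC; drug measured in plasma and brain.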

MV4-11 = experiment: Induction of apoptosis in human MV4-11 cells assessed as reduction in BCL-xL level after 24 hrs by Western blot analysis; format: functional, cell-based
Outline: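 MV4-11 cells exposed to compound at the indicated doses for 24 h; lysates probed by Western blotting for the target protein, with GAPDH as loading control.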

[8] = molecular target: ATPase family AAA domain-containing protein 2 (Homo sapiens) (UniProt Q6PL18); experiment: Binding affinity to human partial length ATAD2A (Q981 to R1108 residues) expressed in Escherichia coli BL21 cells assessed as residual binding level at 1 uM measured after 1 hr by quantitative PCR based BROMOscan assay relative to control; outline: as §2
Chain of ATPase family AAA domain-containing protein 2 (Homo sapiens) (Q6PL18 whole entry, the tested form may be a part): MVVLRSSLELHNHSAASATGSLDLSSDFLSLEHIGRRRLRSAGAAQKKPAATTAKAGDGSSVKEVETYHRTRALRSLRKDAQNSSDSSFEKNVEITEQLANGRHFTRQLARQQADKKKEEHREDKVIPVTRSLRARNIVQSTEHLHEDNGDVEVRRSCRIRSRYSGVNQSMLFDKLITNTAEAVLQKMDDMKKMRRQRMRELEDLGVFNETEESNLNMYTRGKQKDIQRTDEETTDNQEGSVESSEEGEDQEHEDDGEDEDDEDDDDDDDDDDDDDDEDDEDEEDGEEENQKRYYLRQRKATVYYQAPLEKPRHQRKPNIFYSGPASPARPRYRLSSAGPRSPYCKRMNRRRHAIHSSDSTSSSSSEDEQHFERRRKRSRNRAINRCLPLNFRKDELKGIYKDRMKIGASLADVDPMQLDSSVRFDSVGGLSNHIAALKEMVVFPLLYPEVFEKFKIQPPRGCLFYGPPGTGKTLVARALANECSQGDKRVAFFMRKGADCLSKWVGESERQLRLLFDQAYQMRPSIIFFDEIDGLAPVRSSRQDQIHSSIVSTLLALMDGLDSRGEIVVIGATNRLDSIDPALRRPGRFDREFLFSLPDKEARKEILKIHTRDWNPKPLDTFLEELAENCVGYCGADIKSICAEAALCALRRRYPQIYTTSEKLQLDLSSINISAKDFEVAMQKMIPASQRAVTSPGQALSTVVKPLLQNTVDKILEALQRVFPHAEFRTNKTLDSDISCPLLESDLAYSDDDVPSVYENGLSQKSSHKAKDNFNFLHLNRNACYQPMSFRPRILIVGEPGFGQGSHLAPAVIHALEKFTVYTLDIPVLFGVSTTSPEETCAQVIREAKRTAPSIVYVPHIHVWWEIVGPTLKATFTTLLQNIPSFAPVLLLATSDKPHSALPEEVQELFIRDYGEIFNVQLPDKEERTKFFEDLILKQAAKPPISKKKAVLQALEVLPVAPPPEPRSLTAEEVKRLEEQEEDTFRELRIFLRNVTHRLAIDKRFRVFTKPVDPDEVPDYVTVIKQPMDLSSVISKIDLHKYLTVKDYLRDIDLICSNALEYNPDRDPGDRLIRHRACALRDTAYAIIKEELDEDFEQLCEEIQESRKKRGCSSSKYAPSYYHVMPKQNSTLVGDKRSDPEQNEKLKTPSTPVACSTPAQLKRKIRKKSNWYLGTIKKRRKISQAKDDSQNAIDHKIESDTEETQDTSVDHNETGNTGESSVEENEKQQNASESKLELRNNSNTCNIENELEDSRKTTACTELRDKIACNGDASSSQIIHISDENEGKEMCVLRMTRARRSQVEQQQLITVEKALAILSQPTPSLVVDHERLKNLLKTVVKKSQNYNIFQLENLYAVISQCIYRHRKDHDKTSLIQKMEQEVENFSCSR

[9] = molecular target: Transcription initiation factor TFIID subunit 1-like (Homo sapiens) (UniProt Q8IZX4); experiment: Binding affinity to human partial length TAF1L bromodomain 2 (Q1523 to D1654 residues) expressed in Escherichia coli BL21 cells assessed as residual binding level at 1 uM measured after 1 hr by quantitative PCR based BROMOscan assay relative to control; outline: as §3
Cytochrome P450 1A2 = molecular target: T1, Cytochrome P450 1A2 (Homo sapiens, UniProt P05177); experiment: Time-dependent inhibition of CYP1A2 in human liver microsomes at 10 uM using phenacetin as substrate preincubated up to 30 mins followed by NADPH generating system addition and measured after 10 mins; format: ADME; outline: as §1
T1 sequence (P05177 whole entry): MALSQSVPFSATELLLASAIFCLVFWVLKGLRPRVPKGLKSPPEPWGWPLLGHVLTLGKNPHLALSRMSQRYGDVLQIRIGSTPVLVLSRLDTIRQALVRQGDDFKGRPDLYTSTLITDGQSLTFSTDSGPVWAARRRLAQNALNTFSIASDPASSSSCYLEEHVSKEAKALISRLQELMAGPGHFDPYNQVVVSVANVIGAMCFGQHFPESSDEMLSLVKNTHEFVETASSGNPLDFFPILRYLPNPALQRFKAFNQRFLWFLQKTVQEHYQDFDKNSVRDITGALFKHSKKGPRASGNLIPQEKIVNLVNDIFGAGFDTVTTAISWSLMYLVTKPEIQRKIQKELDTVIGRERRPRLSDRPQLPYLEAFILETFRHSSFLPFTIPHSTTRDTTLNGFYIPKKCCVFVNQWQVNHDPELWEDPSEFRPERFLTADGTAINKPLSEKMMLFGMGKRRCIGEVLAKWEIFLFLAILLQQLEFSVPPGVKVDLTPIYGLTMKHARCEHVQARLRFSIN

HuTu80 = experiment: Antiproliferative activity against human HuTu 80 cells after 72 hrs by CCK8 or SRB assay; format: functional, cell-based
[10] = Cmax in ICR mouse brain at 50 mg/kg, po administered via gavage measured after 0.25 to 24 hrs by UPLC/MS analysis; format: ADME, organism-based; set-up: dose 50 mg/kg, route oral
Outline: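 Male ICR mice dosed orally in 1% DMSO/0.5% HPMC vehicle; plasma or brain drug levels used to derive Tmax, Cmax, AUC0-t, AUC0-inf and T1/2.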

[11] = molecular target: Histone acetyltransferase p300 (Homo sapiens) (UniProt Q09472); experiment: Binding affinity to human partial length EP300 (A1040 to G1161 residues) expressed in Escherichia coli BL21 cells assessed as residual binding level at 1 uM measured after 1 hr by quantitative PCR based BROMOscan assay relative to control; outline: as §2
[12] = molecular target: Serine/threonine-protein kinase PLK1 (Homo sapiens) (UniProt P53350); experiment: Inhibition of full-length recombinant human His-tagged PLK1 expressed in baculovirus expression system at 10 uM using Ser/Thr 16 Peptide as substrate after 60 mins by Z-LYTE assay relative to control
Chain of Serine/threonine-protein kinase PLK1 (Homo sapiens) (P53350 whole entry, the tested form may be a part): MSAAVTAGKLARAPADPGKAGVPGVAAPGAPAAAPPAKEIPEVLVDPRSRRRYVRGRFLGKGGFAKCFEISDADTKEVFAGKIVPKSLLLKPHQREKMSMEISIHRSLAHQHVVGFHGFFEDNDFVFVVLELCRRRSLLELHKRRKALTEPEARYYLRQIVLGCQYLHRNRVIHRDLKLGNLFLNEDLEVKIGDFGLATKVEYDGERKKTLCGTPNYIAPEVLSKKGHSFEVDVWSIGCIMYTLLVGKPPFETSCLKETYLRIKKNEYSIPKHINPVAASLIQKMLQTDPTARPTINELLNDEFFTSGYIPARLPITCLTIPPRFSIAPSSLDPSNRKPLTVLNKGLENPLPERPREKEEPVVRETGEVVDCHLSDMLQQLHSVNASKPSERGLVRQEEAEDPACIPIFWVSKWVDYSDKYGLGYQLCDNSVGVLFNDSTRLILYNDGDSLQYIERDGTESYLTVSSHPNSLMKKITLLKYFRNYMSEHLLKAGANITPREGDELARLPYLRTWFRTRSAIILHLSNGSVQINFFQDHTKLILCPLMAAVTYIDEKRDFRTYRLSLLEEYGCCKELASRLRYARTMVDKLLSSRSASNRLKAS

[13] = molecular target: Histone acetyltransferase KAT2B (Homo sapiens) (UniProt Q92831); experiment: Binding affinity to human partial length PCAF (G715 to D831 residues) expressed in mammalian expression system assessed as residual binding level at 1 uM measured after 1 hr by quantitative PCR based BROMOscan assay relative to control; outline: as §3

Cc1ccc(-n2nc(C(=O)N3C[C@@H](C)N[C@@H](C)C3)nc2-c2ccc3c(c2)N(C2CCCC2)[C@H](C)C(=O)N3C)cc1
Cmax [1]: 1250 ng/mL | TDI (Cytochrome P450 3A4): 8 ×10⁻⁴ /min | AUC(0-t) [2]: 331 ng·h/mL | Activity [3]: 50 to 70% | Activity [4]: 50 to 70% | Activity (RKO): Active | Drug uptake [5]: Active | Activity [6]: < 5% | Tmax [7]: 1 h | Activity (MV4-11): Dose-dependent effect | Activity [8]: 70 to 100% | Activity [9]: 20 to 50% | TDI (Cytochrome P450 1A2): Not Active | Activity (HuTu80): Active | Cmax [10]: 377 ng/mL | Activity [11]: 20 to 50% | inhibition [12]: < 10% | Activity [13]: 70 to 100%
